Laboratory results from ChEMBL document CHEMBL4316598, “Synthesis, antiproliferative and apoptosis induction potential activities of novel bis(indolyl)hydrazide-hydrazone derivatives” (Bioorg Med Chem, 2019).
pIC50: −log10 of the molar value. ≈ marks a conversion by molar mass, not a printed value. Calls of active or inactive are those of the source. No cut-off for these calls is given here.

Legend:
HeLa [1] = assay: Induction of caspase-dependent apoptosis in human HeLa cells assessed as activation of caspase-3 at 3 uM after 24 hrs by Western blot analysis; assay type: functional, cell-based
Method in brief: (§1)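 Cleaved caspase-3 immunoblot. Cells were exposed at 1, 3 and 5 µM for 24 h at 37 °C, with paclitaxel 3 µM as positive control. Lysis was in ice-cold Triton X-100 buffer, and protein was measured by BCA. Lysates were separated by electrophoresis, transferred to nitrocellulose and blocked in milk. Primary antibody was applied overnight at 4 °C and secondary for 1 h at 28 °C. Detection was by enhanced chemiluminescence.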

MCF7 [2] = assay: Induction of caspase-dependent apoptosis in human MCF7 cells assessed as activation of caspase-3 at 3 uM after 24 hrs by Western blot analysis; assay type: functional, cell-based; method in brief: as §1
HeLa [3] = assay: Cytotoxicity against human HeLa cells assessed as reduction in cell viability after 4 hrs by MTT assay; assay type: functional, cell-based; settings: for IC50: hela; for pIC50: Homo sapiens, HeLa, 4 h, read-out: IC50
Method in brief: (§2)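 MTT: 10,000–20,000 cells/well attached for 16 h, then washed twice with serum-free RPMI. Treated with 1–200 µM for 4 h, 3 parallel runs per concentration. MTT added for 2 h; medium partly removed and isopropanol added. A590 read. Viability = (A treated − A doxorubicin)/(A medium − A doxorubicin)×100. Mean of three experiments, triplicate wells each.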

MDA-MB-231 = assay: Cytotoxicity against human MDA-MB-231 cells assessed as reduction in cell viability after 4 hrs by MTT assay; assay type: functional, cell-based; settings: MDA-MB-231, 4 h; method in brief: as §2
MCF7 [4] = assay: Cytotoxicity against human MCF7 cells assessed as reduction in cell viability after 4 hrs by MTT assay; assay type: functional, cell-based; settings: for IC50: mcf7; for pIC50: Homo sapiens, MCF7, 4 h, read-out: IC50; method in brief: as §2
A549 = assay: Cytotoxicity against human A549 cells assessed as reduction in cell viability after 4 hrs by MTT assay; assay type: functional, cell-based; settings: for pIC50: Homo sapiens, A549, 4 h, read-out: IC50; method in brief: as §2
HEK293 = assay: Cytotoxicity against HEK293 cells assessed as reduction in cell viability after 4 hrs by MTT assay; assay type: cell-based, Homo sapiens; settings: for IC50: hek293; method in brief: as §2
DU-145 = assay: Antiproliferative activity against human DU145 cells by MTS assay; assay type: functional, cell-based
[5] = Cytotoxicity against human SW680 cells assessed as reduction in cell viability after 4 hrs by MTT assay; assay type: functional, cell-based
FaDu = assay: Cytotoxicity against human FADU cells assessed as reduction in cell viability after 4 hrs by MTT assay; assay type: functional, cell-based
SCC-25 = assay: Cytotoxicity against human SCC25 cells assessed as reduction in cell viability after 4 hrs by MTT assay; assay type: functional, cell-based; settings: SCC-25, 4 h
Detroit 562 = assay: Cytotoxicity against human Detroit 562 cells assessed as reduction in cell viability after 4 hrs by MTT assay; assay type: functional, cell-based; settings: Detroit 562, 4 h

SMILES | IC50 (HeLa [3]) | pIC50 (MDA-MB-231) | IC50 (MCF7 [4]) | IC50 (HEK293) | pIC50 (HeLa [3]) | pIC50 (A549) | pIC50 (MCF7 [4]) | further results
CC(=O)O[C@H]1C(=O)[C@@]2(C)[C@H]([C@H](OC(=O)c3ccccc3)[C@]3(O)C[C@H](OC(=O)[C@H](O)[C@@H](NC(=O)c4ccccc4)c4ccccc4)C(C)=C1C3(C)C)[C@]1(OC(C)=O)CO[C@@H]1C[C@@H]2O | – | – | – | – | – | – | – | Activity (HeLa [1]): Active; Activity (MCF7 [2]): Active
Cn1cc(C(=O)N/N=C\c2c[nH]c3ccccc23)c2cc(Br)ccc21 | Not Active | 4.85 | Not Active | Non-Toxic | – | – | – | IC50 (A549; a549): Not Active
COc1ccc2[nH]cc(/C=N\NC(=O)c3cn(C)c4ccc(Br)cc34)c2c1 | – | 4.64 | Not Active | Non-Toxic | 4.85 | 4.89 | – | –
Cn1cc(/C=N\NC(=O)c2cn(C)c3ccccc23)c2ccccc21 | Not Active | 4.72 | – | Non-Toxic | – | 4.72 | 4.51 | –
O=C(N/C=C/c1c[nH]c2ccccc12)C(=O)c1c[nH]c2ccccc12 | – | – | – | – | – | – | – | IC50 (DU-145): 7.6 µg/mL (≈ 23.1 µM)
COc1cccc2c1C(=O)c1c(O)c3c(c(O)c1C2=O)C[C@@](O)(C(=O)CO)C[C@@H]3O[C@H]1C[C@H](N)[C@H](O)[C@H](C)O1 [DOXORUBICIN] | – | 5.51 | – | – | 5.96 to 6.44 | 5.68 to 6.05 | 6.01 to 6.64 | pIC50 (HEK293; Homo sapiens, HEK293, 4 h, read-out: IC50): < 3.70; pIC50 [5]: 5.92; pIC50 (FaDu): 6.17; pIC50 (SCC-25): 5.65; pIC50 (Detroit 562): 5.90
